# From ChEMBL document CHEMBL5154854, “Identification of a Vitamin-D Receptor Antagonist, MeTC7, which Inhibits the Growth of Xenograft and Transgenic Tumors In Vivo” (J Med Chem, 2022)
# Active and inactive are the calls of the source. No cut-off for these calls is given here.
# How the values were obtained:
# BE(2)-C [1] = assay: Anti-tumor activity against human BE2C cells xenografted in NSG mouse assessed as reduction in tumor volume at 10 mg/kg, ip measured for 5 to 8 days; assay type: functional, organism-based; details: time 5-8 day
# Outline: (§1)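 NSG mice, 6–8 weeks, injected subcutaneously in right flank with ES2 (250,000) or SH-SY5Y/BE(2)C (1 million) cells in cold matrigel/serum-free RPMI 1:1. Once palpable, 10 mg/kg IP M–F vs vehicle; volume (length × width2)[…]; BE(2)C and ES2 monitored alternate days; endpoint 2000 mm3; % change in volume, t-test.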
# [2] = Downregulation of VDR expression in human BE2C cells at 1 uM incubated for 24 hrs by western blot analysis relative to control; assay type: functional, BE(2)-C
# Outline: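 BE(2)-C neuroblastoma cells were treated for 24 h and immunoblotted for VDR, with β-actin or α-tubulin as loading control. Band intensities are reported as normalized densitometry.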
# BE(2)-C [3] = assay: Cytotoxicity against human BE2C cells assessed as reduction in cell viability incubated for 48 hrs by MTS assay; assay type: functional, cell-based; details: dose 0.1-10 µM, DDE = dose-dependent effect
# Outline: (§2)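 Neuroblastoma lines seeded 5,000 cells/well, attached overnight, treated 48 h in complete medium (DMSO ≤0.2%); MTS reagent 1:10 in fresh RPMI 2–4 h, absorbance 490 nm.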
# D283 Med = assay: Anti-tumor activity against human D283 Med cells xenografted in NSG mouse assessed as reduction in tumor volume at 10 mg/kg, ip measured on day 12; assay type: functional, organism-based; details: time 12.0 day
# Outline: (§3)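 NSG mice implanted subcutaneously with 1 million D283, PANC-1 or BXPC-3 cells in matrigel/DMEM 1:1; once palpable, 10 mg/kg IP M–F vs vehicle; volume (length × width2)[…], % change; endpoint 2000 mm3; tumors excised and weighed; unpaired t-test.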
# BXPC-3 = assay: Anti-tumor activity against human BXPC-3 cells xenografted in NSG mouse assessed as reduction in tumor growth at 10 mg/kg, ip measured on day 18; assay type: functional, organism-based; details: time 18.0 day; outline: as §3
# Mus musculus [4] = assay: Anti-tumor activity against tumor cells in TH-MYCN +/+ neuroblastoma 129x1/SvJ.Tg (TH-MYCN)41Waw/Nci mouse model assessed as reduction in tumor weight at 10 mg/kg, ip measured on day 7 by ultrasound imaging analysis; assay type: functional, organism-based; details: time 7.0 day
# Outline: (§4)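 Homozygous TH-MYCN+/+ mice (129×1/SvJ background, genotyped) with spontaneous neuroblastoma dosed IP, vehicle n = 7, 10 mg/kg n = 8, six treatments; a 100 mg/kg group got three. Tumor burden by abdominal ultrasound under 1–3% isoflurane; tumors excised and weighed at end; groups compared by t-test.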
# SH-SY5Y [5] = assay: Cytotoxicity against human SH-SY5Y cells assessed as reduction in cell viability incubated for 48 hrs by MTS assay; assay type: functional, cell-based; details: dose 0.1-10 µM, DDE = dose-dependent effect; outline: as §2
# Mus musculus [6] = assay: Anti-tumor activity against tumor cells in TH-MYCN +/+ neuroblastoma 129x1/SvJ.Tg (TH-MYCN)41Waw/Nci mouse model assessed as reduction in tumor volume administered intraperitoneally measured on day 7 by ultrasound imaging analysis; assay type: functional, organism-based; details: route ip, time 7.0 day, DDE = dose-dependent effect; outline: as §4
# [7] = target: T1, Vitamin D3 receptor (Homo sapiens) (UniProt P11473); assay: Antagonist activity at VDR in human 2008 cells assessed as suppression of RXR-alpha expression at 250 nM incubated for 18 hrs by western blot analysis relative to control; assay type: cell-based; details: filed as antagonist
# T1 sequence (whole entry): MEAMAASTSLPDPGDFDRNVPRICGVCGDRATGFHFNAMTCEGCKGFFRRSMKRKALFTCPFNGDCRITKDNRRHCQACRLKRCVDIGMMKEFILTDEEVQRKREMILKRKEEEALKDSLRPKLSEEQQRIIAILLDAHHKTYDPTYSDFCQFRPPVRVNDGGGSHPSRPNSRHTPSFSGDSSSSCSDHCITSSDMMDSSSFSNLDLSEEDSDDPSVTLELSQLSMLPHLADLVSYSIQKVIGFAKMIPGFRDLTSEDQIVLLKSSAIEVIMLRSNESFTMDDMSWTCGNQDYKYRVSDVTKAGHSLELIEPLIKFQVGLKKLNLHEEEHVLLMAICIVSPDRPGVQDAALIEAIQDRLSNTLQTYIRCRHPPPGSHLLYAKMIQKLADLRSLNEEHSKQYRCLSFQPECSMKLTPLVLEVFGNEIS
# Outline: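 2008 ovarian cancer cells exposed 250 nM, 18 h; immunoblot with loading control (GAPDH for RXR-α, α-tubulin for Importin-4); band densitometry normalized to loading control.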
# SK-OV-3 = assay: Anti-tumor activity against human SK-OV-3 cells xenografted in nude mouse assessed as reduction in tumor growth at 10 mg/kg, ip measured for 1 to 39 days; details: time 1-39 day
# 2008 = assay: Cytotoxicity against human 2008 cells assessed as reduction in cell viability incubated for 24 hrs by MTS assay; assay type: functional, cell-based; details: dose 0.25-1.25 µM, DDE = dose-dependent effect
# Outline: (§5)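 Ovarian lines seeded 5,000 cells/well, attached overnight, treated 24 h in complete medium (DMSO ≤0.2%); MTS reagent 1:10 in fresh RPMI 2–4 h, absorbance 490 nm; triplicate, % of DMSO-treated cells.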
# IGROV-1 = assay: Cytotoxicity against human IGROV-1 cells assessed as reduction in cell viability incubated for 24 hrs by MTS assay; assay type: functional, cell-based; details: dose 0.25-1.25 µM, DDE = dose-dependent effect; outline: as §5
# SH-SY5Y [8] = assay: Anti-tumor activity against human SH-SY5Y cells xenografted in NSG mouse assessed as reduction in tumor volume at 10 mg/kg, ip measured for 5 to 10 days; assay type: functional, organism-based; details: time 5-10 day; outline: as §1
# [9] = Toxicity in TH-MYCN +/+ transgenic neuroblastoma 129x1/SvJ.Tg (TH-MYCN)41Waw/Nci mouse model assessed as effect on CD4+ cells population at 10 mg/kg, ip qd by flow cytometry; assay type: organism-based; details: in vivo
# Outline: (§6)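 Immune cells isolated from TH-MYCN tumor-bearing mice treated with vehicle or compound; CD45+, CD4+, CD8+, macrophage, patrolling monocyte/DC and CD11b+ populations quantified by flow cytometry with characterized markers.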
# Mus musculus [10] = assay: Downregulation of VDR expression in tumor of NSG mouse xenografted with human SK-OV-3 cells at 10 mg/kg, ip by confocal microscopy based immunohistochemistry analysis; assay type: functional, organism-based
# [11] = target: T1, Vitamin D3 receptor (Homo sapiens); assay: Antagonist activity at VDR in human BE2C cells assessed as reduction in MYCN expression at 1 uM incubated for 24 hrs by western blot analysis relative to control; assay type: cell-based; details: filed as antagonist
# Outline: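 BE(2)-C cells given 1 μM for 24 h; immunoblot with β-actin or α-tubulin loading control; normalized densitometry.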
# [12] = Anti-tumor activity against human SK-OV-3 cells xenografted in nude mouse assessed as animal survival at 10 mg/kg, ip measured upto 36 days; details: SK-OV-3, 864 h
# Tumor cell line = assay: Cytotoxicity against tumor cells in TH-MYCN +/+ transgenic neuroblastoma 129x1/SvJ.Tg (TH-MYCN)41Waw/Nci mouse model assessed as reduction in cell viability at 0.1 to 10 uM measured after 3 days by MTS assay; assay type: functional, cell-based; details: dose 0.1-10 µM, time 3.0 day
# Outline: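 Tumor cells mechanically dissociated from tumors of three homozygous TH-MYCN mice, grown as spheres in RPMI1640 with 20% FBS, 2-mercaptoethanol, pyruvate and NEAA; treated 3 days; viability by MTS; spheres imaged by light microscopy.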
# LA-N-5 = assay: Cytotoxicity against human LA-N-5 cells assessed as reduction in cell viability incubated for 48 hrs by MTS assay; assay type: functional, cell-based; details: dose 0.1-10 µM, DDE = dose-dependent effect; outline: as §2
# [13] = Toxicity in TH-MYCN +/+ transgenic neuroblastoma 129x1/SvJ.Tg (TH-MYCN)41Waw/Nci mouse model assessed as effect on patrolling monocytes/DC+ cells population at 10 mg/kg, ip qd by flow cytometry; assay type: organism-based; details: in vivo; outline: as §6
# PANC-1 = assay: Anti-tumor activity against human PANC-1 cells xenografted in NSG mouse assessed as reduction in tumor growth at 10 mg/kg, ip measured on day 12; assay type: functional, organism-based; details: time 12.0 day; outline: as §3
compound,measurement,setting,value
CC(C)CCC[C@@H](C)[C@H]1CC[C@@H]2[C@]1(C)CCC1[C@]23C=C[C@]2(C[C@@H](OC(=O)CBr)CC[C@]12C)n1c(=O)n(C)c(=O)n13 (stereo partly specified),Activity,BE(2)-C [1],Active
same,fold change (FC),[2],0.83
same,Activity,BE(2)-C [3],Dde
same,Activity,D283 Med,Active
same,Activity,BXPC-3,Active
same,Activity,Mus musculus [4],Active
same,Activity,SH-SY5Y [5],Dde
same,Activity,Mus musculus [6],Dde
same,fold change (FC),[7],0.29
same,Activity,SK-OV-3,Active
same,Activity,2008,Dde
same,Activity,IGROV-1,Dde
same,Activity,SH-SY5Y [8],Active
same,Activity,[9],Non-Toxic
same,inhibition,Mus musculus [10],Active
same,fold change (FC),[11],0.68
same,survival at 10 mg/kg,[12],100%
same,Activity,Tumor cell line,Active
same,Activity,LA-N-5,Dde
same,Activity,[13],Non-Toxic
same,Activity,PANC-1,Active
